NCF1 inh: p47phox (human) inhibition | inhibition, % at 24.7 µM | AID 1274 | P14598 | 0.53% of 220,000 active | p47phox/p22phox peptide binding, fluorescence polarization, 2 h
14-3-3 Bad inh: disrupts binding of bovine 14-3-3 zeta to phospho-Bad peptide; P63103; TR-FRET 14-3-3zeta/Dy647-pBad peptide displacement, 1 h; inhibition, % at 21.7 µM; 0.71% of 220,000 active; AID 781;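 active = inhibition above about 70%, limit read from the data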
TbMetRS inhib: Trypanosoma brucei MetRS inhibition; 0.4% of 360,000 active; purified T. brucei MetRS, ATP depletion, Kinase-Glo luminescence; inhibition, % at 11.9 µM;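 active = inhibition above a per-plate cutoff of the control wells' mean inhibition plus 3 SD, cut at about 5.5% in these data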
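technique = Kinase-Glo luminescence, ATP depletion format | system = purified MetRS (methionyl-tRNA synthetase) enzyme from Trypanosoma brucei | timing = 15 min preincubation, 2 h reaction, all 25 °C | evaluation = percent inhibition versus plate control medians | dosing = single dose, 11.9 µM final nominal, 0.9% final DMSO | also added = substrates ATP, L-methionine and bulk Escherichia coli tRNA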
UBC9 SUMO inh: SUMOylation inhibition; HTRF SUMOylation assay, SAE1/SAE2 + UBC9, in vitro; P63279; inhibition, % at 35 µM; 0.36% of 290,000 active; in the data active = inhibition above about 50%, passing the limit was not always enough; inconclusive = no clear call, values can overlap the other calls
p97 ATPase inh: blocks human p97 ATPase activity; 0.42% of 220,000 active; P55072; inhibition, % at 8 µM; AID 1481; recombinant p97 ATPase, Kinase-Glo ATP luminescence, 3 h; in the data active = inhibition above about 15%
Target sequence (P55072 whole entry, looked up): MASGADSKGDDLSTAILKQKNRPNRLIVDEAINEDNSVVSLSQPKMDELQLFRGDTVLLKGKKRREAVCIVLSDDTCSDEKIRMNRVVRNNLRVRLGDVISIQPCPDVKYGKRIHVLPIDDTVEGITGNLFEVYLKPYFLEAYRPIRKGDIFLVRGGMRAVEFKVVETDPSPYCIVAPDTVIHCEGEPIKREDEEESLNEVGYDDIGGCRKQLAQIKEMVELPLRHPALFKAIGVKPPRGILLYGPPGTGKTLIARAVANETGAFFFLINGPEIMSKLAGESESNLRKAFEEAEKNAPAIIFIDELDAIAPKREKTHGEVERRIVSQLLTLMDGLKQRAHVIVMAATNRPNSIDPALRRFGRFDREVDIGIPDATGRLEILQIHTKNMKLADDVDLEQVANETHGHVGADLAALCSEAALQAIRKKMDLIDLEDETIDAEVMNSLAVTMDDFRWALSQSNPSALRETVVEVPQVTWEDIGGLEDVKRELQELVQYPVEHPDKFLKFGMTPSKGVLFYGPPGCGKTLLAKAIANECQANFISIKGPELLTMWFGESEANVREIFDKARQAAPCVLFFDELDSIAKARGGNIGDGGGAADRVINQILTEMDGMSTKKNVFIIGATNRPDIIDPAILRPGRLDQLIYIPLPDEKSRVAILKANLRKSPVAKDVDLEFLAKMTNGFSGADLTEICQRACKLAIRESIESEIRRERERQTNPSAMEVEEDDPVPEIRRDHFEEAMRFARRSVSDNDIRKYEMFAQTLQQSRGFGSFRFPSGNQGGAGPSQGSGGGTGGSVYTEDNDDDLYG
eIF4E-4G inh: eIF4E/eIF4G interaction inhibition in translation initiation. P63073+Q04637. 0.37% of 220,000 active. inhibition, % at 21.7 µM. TR-FRET eIF4E-eIF4GI(517-606) binding, 2 h
p97 confirm: confirmation of human p97 ATPase inhibitors; shares compounds with p97 ATPase inh; recombinant p97 ATPase, Kinase-Glo ATP luminescence; inhibition, % at 8 µM; 44% of 760 active; AID 1517;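 active = percent inhibition of p97 ATPase above a set limit, the primary screen's mean plus 3 SD, cut at about 15% in these data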
Tb MetRS conf: confirmation of Trypanosoma brucei MetRS inhibitors | T. brucei MetRS enzyme, luminescence (ATP depletion) | shares compounds with TbMetRS inhib | 93% of 1,400 active | inhibition, % at 11.9 µM | AID 624412; in the data active = inhibition above about 7%
Jurkat tox: Jurkat T cell cytotoxicity for MetRS hits; shares compounds with TbMetRS inhib; Jurkat cells viability, ATP luminescence; inhibition, % at 8.3 µM; 12% of 1,400 active; AID 624413; in the data active = inhibition above about 15%
TbMetRS FP orth: orthogonal test for Trypanosoma brucei MetRS inhibitors. shares compounds with TbMetRS inhib. purified T. brucei MetRS, fluorescence polarization. inhibition, % at 11.9 µM. 44% of 1,400 active; in the data active = inhibition above about 17%
Hits are given with their value; i = inactive; ? = inconclusive; nt = not tested or not shown; ! = a repeat was not active; [ ] = remark or other dose. The list is not random: actives were taken first. Their share in the collection is about 1.6%.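 The calls were made as follows, unless noted: active = inhibition above about 30% (limit read from the data); inactive = the rest.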

SMILES	NCF1 inh	14-3-3 Bad inh	TbMetRS inhib	UBC9 SUMO inh	p97 ATPase inh	eIF4E-4G inh	p97 confirm	others
COC(=O)[C@@]12C[C@@H](CC(=O)N3CCSCC3)C(=O)N(Cc3ccco3)C1=CCC(C)(C)C2	nt	nt	i	nt	nt	nt	nt
O=S(=O)(Nc1cc2nc3ccccc3nc2n1Cc1ccccc1)c1ccc(Cl)cc1	i	i	32	i	31	i	43	Tb MetRS conf=96;Jurkat tox=i;TbMetRS FP orth=76
Nc1c(C(=O)Nc2ccccc2)sc2nc(-c3ccco3)ccc12	i	76.1[fluorescence artefact?]	i	58.5	18.5	i	17.8
C#CCOCCOCCOCCNc1nc(N2CCN(C(=O)C(Cc3cc4ccccc4[nH]3)n3cc(C(N)Cc4ccc(O)cc4)nn3)CC2)nc(N2CCN(C(=O)C(Cc3cc4ccccc4[nH]3)n3cc(C(N)Cc4ccc(O)cc4)nn3)CC2)n1 (centres undefined)	65	i	nt	i	22	i	26
Cc1ccc(S(=O)(=O)N2[C@H](CC(=O)Oc3ccccc3)OC[C@@H]2C(C)C)cc1	nt	nt	i	nt	nt	nt	nt
O=C(O)C1CSC(c2ccc(O)c([N+](=O)[O-])c2)N1 (centres undefined)	i	i	i	i	16	i	i
Nc1nc(C2CC(=O)OC23CCCCC3)cs1 (centres undefined)	i	i	i	i	i	i	nt
C#CCOCCOCCOCCNc1nc(N2CCN(C(=O)[C@H](Cc3cc4ccccc4[nH]3)n3cc([C@@H](N)CC(C)C)nn3)CC2)nc(N2CCN(C(=O)[C@H](Cc3cc4ccccc4[nH]3)n3cc([C@@H](N)CC(C)C)nn3)CC2)n1	nt	i	i	i	27	i	27
O=C(O)c1ccc(Cl)c(S(=O)(=O)Nc2ccccc2C(=O)Nc2ccc(Cl)cc2)c1	nt	nt	i	i	nt	nt	nt
CCOC(=O)C1C(=O)C(=O)N(C(C)C)C1C(=O)OCC (centres undefined)	nt	nt	i	nt	nt	nt	nt
O=C(Nc1ccc(NS(=O)(=O)c2ccccc2)c(Cl)c1)c1ccccc1	nt	nt	i	nt	nt	nt	nt
C/C(=N\NC(=O)c1ccc(NS(=O)(=O)c2cccs2)cc1)c1ccc(O)cc1O	i	i	i	i	19.9	i	20.3
O=C(NCCN1C(=O)C2C3C=CC(C3)C2C1=O)Nc1cccnc1 (centres undefined)	i	i	i	i	i	i	nt
NS(=O)(=O)c1ccc(CCNC(=O)CCCn2c(=O)[nH]c3ccc(Br)cc3c2=O)cc1	i	i	14	i	26	i	i	Tb MetRS conf=22;Jurkat tox=i;TbMetRS FP orth=i
O=c1c(O)cccc2cc(O)c(O)c(O)c12	i	94	i	?	38	61	45
COCCCNc1nc2nonc2nc1N1CCN2CCCC2C1 (centres undefined)	i	i	i	i	15.5	i	i
CC(=O)c1ccc(NC(=O)CNc2cc(S(=O)(=O)N3CCOCC3)ccc2N2CCCC2)cc1	nt	nt	i	nt	nt	nt	nt
COc1ccccc1Nc1nc(NCc2ccco2)nc(N)c1[N+](=O)[O-]	i	i	i	i	15.6	i	20.7
O=C1/C(=C/c2c[nH]c3ccccc23)CCC/C1=C\c1c[nH]c2ccccc12	i	i	6.2	i	29	i	23	Tb MetRS conf=7.5;Jurkat tox=18;TbMetRS FP orth=18
COc1ccc(S(=O)(=O)/N=C2\C=C(Nc3ccc(O)cc3)C(=O)c3ccccc32)cc1	nt	nt	i	i	nt	nt	nt
C#CCOCCOCCOCCNc1nc(N2CCN(C(=O)[C@H](Cc3cc4ccccc4[nH]3)n3cc([C@@H](N)C(C)CC)nn3)CC2)nc(N2CCN(C(=O)[C@H](Cc3cc4ccccc4[nH]3)n3cc([C@@H](N)Cc4ccc(O)cc4)nn3)CC2)n1 (some centres undefined)	79	i	nt	i	17	i	26
Brc1ccc2[nH]c3nc(SCCN4CCOCC4)nnc3c2c1	i	i	16	i	17!	i	i	Tb MetRS conf=33;Jurkat tox=15!;TbMetRS FP orth=23!
CC(C)NC(=O)C1(C)CN(S(C)(=O)=O)CC(=O)N1Cc1ccc2c(c1)OCO2 (centres undefined)	nt	nt	i	nt	nt	nt	nt
O=C(NCCO)c1cc2cc(Cl)cc(Cl)c2oc1=O	i	i	i	i	i	i	nt
CCCCCCCCN1C(=O)[C@H](CC(=O)NCc2cccs2)C[C@@]2(C(=O)OC)CC(C)(C)CC=C12	nt	nt	i	nt	nt	nt	nt
COc1ccc(-c2cc(C(=O)NN)[nH]n2)cc1	i	i	i	i	i	i	nt
CC1CCc2nc(N)c(C#N)c(-c3cccnc3)c2C1 (centres undefined)	i	i	i	i	26	i	i
COc1ccc(OC)c(CN2C(=O)c3ccccc3C2c2nnnn2C2CCCC2)c1 (centres undefined)	nt	nt	i	nt	nt	nt	nt
